Measurements taken from ChEMBL document CHEMBL5214999, “Identification and Optimization of a Ligand-Efficient Benzoazepinone Bromodomain and Extra Terminal (BET) Family Acetyl-Lysine Mimetic into the Oral Candidate Quality Molecule I-BET432” (J Med Chem, 2022).
pIC50: −log10 of the molar value.

Experiments:
[1] = Intrinsic clearance in dog hepatocytes incubated upto 45 mins by LC-MS/MS analysis; type: ADME, cell-based, Canis lupus familiaris, Hepatocyte; conditions: 0.75 h
[2] = Unbound clearance in Wistar Han rat blood at 3.1 mg/kg, po or 1 mg/kg, iv measured upto 24 hrs by LC-MS/MS analysis; type: ADME, organism-based; conditions: in vivo
Summary of the method: (§1)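 Male Wistar Han rats and beagle dogs were dosed iv as a 1 h infusion in DMSO with 10% (w/v) Kleptose HPB in saline (2%:98% or 5%:95% v/v). Oral doses were given in 1% (w/v) methylcellulose (400 cps) aqueous suspension. Oral values are means of n = 3 and iv values n = 1 unless otherwise noted.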

[3] = Solubility of the compound at pH 6.5 in fast state simulated intestinal fluid incubated for 16 hrs by HPLC analysis; type: physicochemical; conditions: fasted state simulated intestinal fluid
[4] = target: T1, Bromodomain-containing protein 4 (Homo sapiens, UniProt O60885); assay: Inhibition of BRD4 BD2 (unknown origin) measured by TR-FRET assay
[5] = Unbound volume of distribution at steady state in Wistar Han rat at 3.1 mg/kg, po or 1 mg/kg, iv measured upto 24 hrs by LC-MS/MS analysis; type: ADME, organism-based; conditions: in vivo; summary of the method: as §1
[6] = Oral bioavailability in Wistar Han rat at 3.1 mg/kg measured upto 24 hrs by LC-MS/MS analysis; type: ADME, organism-based; conditions: in vivo; summary of the method: as §1
[7] = Half-life in Wistar Han rat at 3.1 mg/kg, po or 1 mg/kg, iv measured upto 24 hrs by LC-MS/MS analysis; type: ADME, organism-based; conditions: in vivo; summary of the method: as §1
[8] = Artificial membrane permeability of the compound; type: ADME; conditions: PAMPA; read-out: permeability
[9] = Lipophilicity, logD of compound at pH 7.4 by Chromatography; type: physicochemical; conditions: buffer
C-C motif chemokine 2 = C-C motif chemokine 2 (Homo sapiens, UniProt P13500); assay: Inhibition of MCP-1 in LPS-stimulated human whole blood incubate for 24 hrs by immuno assay; type: tissue-based
[10] = Clearance in Wistar Han rat blood at 3.1 mg/kg, po or 1 mg/kg, iv measured upto 24 hrs by LC-MS/MS analysis; type: ADME, organism-based; conditions: whole blood; summary of the method: as §1
[11] = Intrinsic clearance in rat hepatocytes after 60 mins by LC-MS/MS analysis; type: ADME, cell-based, Hepatocyte; conditions: 1 h
[12] = Volume of distribution at steady state in Wistar Han rat at 3.1 mg/kg, po or 1 mg/kg, iv measured upto 24 hrs by LC-MS/MS analysis; type: ADME, organism-based; conditions: in vivo, read-out: Vdss; summary of the method: as §1
[13] = target: T1, Bromodomain-containing protein 4; assay: Inhibition of BRD4 BD1 (unknown origin) measured by TR-FRET assay
[14] = Intrinsic clearance in human hepatocytes measured after 120 mins by LC-MS/MS analysis; type: ADME, cell-based, Hepatocyte; conditions: 2 h
[15] = Clearance in Beagle dog blood at 1.5 mg/kg, po or 0.4 mg/kg, iv measured upto 24 hrs by LC-MS/MS analysis; type: ADME, organism-based, Canis lupus familiaris; conditions: whole blood; summary of the method: as §1
[16] = Volume of distribution at steady state in Beagle dog at 1.5 mg/kg, po or 0.4 mg/kg, iv measured upto 24 hrs by LC-MS/MS analysis; type: ADME, organism-based, Canis lupus familiaris; conditions: in vivo, read-out: Vdss; summary of the method: as §1
[17] = Unbound fraction in Wistar Han rat at 3.1 mg/kg, po or 1 mg/kg, iv measured upto 24 hrs by LC-MS/MS analysis; type: ADME, organism-based; conditions: in vivo
[18] = Unbound volume of distribution at steady state in Beagle dog at 1.5 mg/kg, po or 0.4 mg/kg, iv measured upto 24 hrs by LC-MS/MS analysis; type: ADME, organism-based, Canis lupus familiaris; conditions: in vivo; summary of the method: as §1
[19] = Oral bioavailability in Beagle dog at 1.5 mg/kg measured upto 24 hrs by LC-MS/MS analysis; type: ADME, organism-based, Canis lupus familiaris; conditions: in vivo; summary of the method: as §1
[20] = Half-life in Beagle dog at 1.5 mg/kg, po or 0.4 mg/kg, iv measured upto 24 hrs by LC-MS/MS analysis; type: ADME, organism-based, Canis lupus familiaris; conditions: in vivo; summary of the method: as §1
[21] = Unbound clearance in Beagle dog blood at 1.5 mg/kg, po or 0.4 mg/kg, iv measured upto 24 hrs by LC-MS/MS analysis; type: ADME, organism-based, Canis lupus familiaris; conditions: in vivo; summary of the method: as §1
[22] = Unbound fraction in Beagle dog at 1.5 mg/kg, po or 0.4 mg/kg, iv measured upto 24 hrs by LC-MS/MS analysis; type: ADME, organism-based, Canis lupus familiaris; conditions: in vivo

Chain of C-C motif chemokine 2 (P13500 whole entry): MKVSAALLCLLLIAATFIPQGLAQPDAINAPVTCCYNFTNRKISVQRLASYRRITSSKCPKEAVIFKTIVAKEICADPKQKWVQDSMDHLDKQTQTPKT

Structure (SMILES)	CLH [1] [mL/min/g]	CL free [2] [mL/min/kg]	solubility at 16 h [3] [µg/mL]	pIC50 [4]	Vduss [5] [L/kg]	bioavailability [6] [%]	half-life [7] [min]	Papp [8] [×10⁻⁶ cm/s]	chromatographic logD [9]	pIC50 (C-C motif chemokine 2)	clearance [10] [mL/min/kg]	CLH [11] [mL/min/g]	Vd [12] [L/kg]	pIC50 [13]	CLH [14] [mL/min/g]	further results
C[C@H]1C(=O)N(C)C=C(c2cn[nH]c2)c2cc([C@H](O)CO)ccc21	< 0.65	75	> 1000	7.60	1.8	19	24.6	0.8	0.8	7.40	43	< 0.8	1	7.80	0.52	–
C[C@H]1C(=O)N(C)C=C(c2cnn(C)c2)c2cc([C@H](O)CO)ccc21	1.12	31	> 1000	7.50	1.8	66	58.2	3.1	1.3	7.40	19	< 0.8	1.1	7.50	< 0.45	clearance [15]: 45 mL/min/kg; Vd [16]: 1.7 L/kg; Fu [17]: 0.61; Vduss [18]: 3.3 L/kg; bioavailability [19]: 39%; half-life [20]: 30 min; CL free [21]: 87 mL/min/kg; Fu [22]: 0.52
